Measured values published in ChEMBL document CHEMBL1154004, “Relationships between the structures of flavanone derivatives and their effects in enhancing early growth response-1 gene expression” (2009).
The source made the active and inactive calls. The rule behind the calls is not given here.

Tested on: HEK293
Test: Increase in EGR1 mRNA expression in human HEK293 cells at 20 ug/mL after 6 to 12 hrs by dual-glo luciferase assay relative to control
Format: functional
Conditions: not given
In short: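 Egr-1 promoter reporter assay after transient transfection. Activity is the level with compound divided by the compound-free control level, with the control set at 1.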

Structure (SMILES)	fold change (FC)
O=C1CC(c2ccccc2)Oc2cc(O)ccc21 (centres undefined) [7-HYDROXYFLAVANONE]	2.1
COc1ccc2c(c1)C(=O)CC(c1ccccc1)O2 (centres undefined)	1.6
COc1ccc2c(c1)OC(c1cc(OC)c(OC)c(OC)c1)CC2=O (centres undefined)	1
O=C1CC(c2cccc(O)c2)Oc2ccccc21 (centres undefined) [3'-HYDROXYFLAVANONE]	6.7
COc1cc(O)c2c(c1)OC(c1ccc(O)cc1)CC2=O (centres undefined)	0.4
O=C1C[C@@H](c2ccc(O)cc2)Oc2cc(O)cc(O)c21 [NARINGENIN]	1.2
O=C1CC(c2ccccc2)Oc2c(Cl)cccc21 (centres undefined)	1.7
COc1cc(OC)c2c(c1)OC(c1ccccc1)CC2=O (centres undefined) [DIMETHYLPINOCEMBRIN]	1.9
COc1ccc(C2CC(=O)c3ccccc3O2)cc1OC (centres undefined)	4.3
O=C1c2c(O)cc(O)cc2OC(c2ccc(O)c(O)c2)C1O (centres undefined) [TAXIFOLIN]	1.3
O=C1CC(c2ccccc2O)Oc2ccccc21 (centres undefined) [2'-HYDROXY-FLAVANONE]	4.2
O=C1CC(c2ccccc2)Oc2ccc(O)cc21 (centres undefined)	1.3
COc1cc([C@@H]2CC(=O)c3c(O)cc(O)cc3O2)ccc1O [HOMOERIODICTYOL]	1.2
O=C1CC(c2ccc(F)cc2)Oc2c(Cl)cccc21 (centres undefined)	2.4
COc1cccc(C2CC(=O)c3cc(OC)ccc3O2)c1 (centres undefined)	2.5
COc1cc(O)c2c(c1)O[C@H](c1ccccc1)CC2=O [PINOSTROBIN]	1.6
COc1ccc(C2CC(=O)c3c(OC)cc(OC)cc3O2)cc1 (centres undefined)	0.7
COc1cc(C2CC(=O)c3ccccc3O2)ccc1O (centres undefined)	5.1
O=C1CC(c2ccccc2)Oc2ccccc21 (centres undefined) [FLAVANONE]	2.3

Structure (SMILES)	fold change (FC)
Cc1ccc(C2CC(=O)c3cccc(Cl)c3O2)cc1 (centres undefined)	1.3
O=C1c2ccc(O)cc2OC(c2ccc(O)c(O)c2)C1O (centres undefined)	1.3
COc1ccc(C2CC(=O)c3ccccc3O2)cc1 (centres undefined)	1.2
O=C1c2ccc(O)cc2O[C@@H](c2cc(O)c(O)c(O)c2)[C@@H]1O [DIHYDROROBINETIN]	0.7
O=C1CC(c2ccccc2O)Oc2ccc(O)cc21 (centres undefined)	1.2
COc1ccc([C@@H]2CC(=O)c3c(O)cc(O)cc3O2)cc1O [HESPERETIN]	2.4
COc1ccc(C2CC(=O)c3cc(Cl)ccc3O2)cc1OC (centres undefined)	0.7
O=C1C[C@@H](c2ccc(O)c(O)c2)Oc2cc(O)cc(O)c21 [ERIODICTYOL]	2.1
O=C1CC(c2ccc(O)cc2)Oc2ccccc21 (centres undefined) [4'-HYDROXY-FLAVANONE]	1.4
COc1ccc2c(c1)C(=O)CC(c1ccc(OC)c(OC)c1)O2 (centres undefined)	0.7
COc1ccc(C2CC(=O)c3cc(OC)ccc3O2)c(OC)c1 (centres undefined)	1.5
COc1ccc2c(c1)OC(c1ccccc1)CC2=O (centres undefined)	1.1
O=C1C[C@@H](c2ccccc2)Oc2cc(O)cc(O)c21 [PINOCEMBRIN]	0.4
COc1cc(C2CC(=O)c3c(O)cc(O)cc3O2)cc(OC)c1OC (centres undefined)	1.2
COc1cc(O)cc2c1C(=O)CC(c1ccccc1)O2 (centres undefined)	1
COc1cccc2c1C(=O)CC(c1ccccc1)O2 (centres undefined)	3.6
COc1ccc2c(c1)C(=O)CC(c1cccc(OC)c1OC)O2 (centres undefined)	3.9
Cc1ccc(C2CC(=O)c3cc(Cl)ccc3O2)cc1 (centres undefined)	0.8

Tested on: HeLa
Test: Increase in EGR1 mRNA expression in human HeLa cells after 1 hr by Western blotting
Format: functional, cell-based
Conditions: in the assay text read “EGR1 protein expression” for “EGR1 mRNA expression”
In short: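 Human cervix carcinoma HeLa cells were left untreated or exposed to compound at 10, 20 or 40 for 1 h. Egr-1 protein level was then examined by Western blot.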

Structure (SMILES)	Activity
O=C1CC(c2cccc(O)c2)Oc2ccccc21 (centres undefined) [3'-HYDROXYFLAVANONE]	Active
O=C1CC(c2ccccc2O)Oc2ccccc21 (centres undefined) [2'-HYDROXY-FLAVANONE]	Active
